We go through 24 compounds from ChEMBL document CHEMBL1135649, “CycloSal-BVDUMP pronucleotides: how to convert an antiviral-inactive nucleoside analogue into a bioactive compound against EBV” (J Med Chem, 2002).

For one data set, the system named is Nucleic Acid. The data set can be described thus: Effective concentration for the inhibition of Epstein-Barr virus EBV-DNA synthesis in human lymphoblastoid P3HR-1 cells. The data set is classed as functional, cell-based. To be noted: human gammaherpesvirus 4, P3HR-1. The essentials:
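P3HR-1 (EBV producer) cells in RPMI-1640 with 10% heat-inactivated FCS at 36.5 °C, seeded at 10⁶ cells/mL. TPA 20 ng/mL added to induce virus production. Compound given at a range of concentrations for 7 days. DNA extracted and 10 μg used for slot blot hybridization with a digoxigenin-labeled EBV BamHI-W probe, chemiluminescence and densitometry. EC50 obtained by regression against untreated cells.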

Data set [1] can be described thus: Partition coefficient (logP). It is filed as physicochemical. To be noted: octanol/water. The essentials: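 Compound dissolved in 0.3 mL 1-octanol and shaken with 0.3 mL water by vortexing for 10 min. Phases separated by centrifugation. Each phase analysed by RP-18 HPLC with UV detection at 250 nm. P taken from the ratio of aqueous and organic peak areas.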

For data set [2], the system named is P3HR-1. The data set can be described thus: Cytotoxic concentration for inhibition of human lymphoblastoid P3HR-1 cell growth. The data set is classed as functional. The essentials:
(§1)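 P3HR-1 cells seeded at 2 × 10⁵ cells/mL and grown 7 days with compound at a range of concentrations. Cells counted on a particle counter. CC50 calculated as 50% inhibition of cell growth.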

Data set [3] relates to P3HR-1. The data set can be described thus: Cytotoxic concentration for the inhibition of P3HR-1 cell growth. The data set is classed as functional. The note with it: Homo sapiens. The essentials: as §1
Data set [4] in a line: Selectivity index as the ratio of CC50 value to that of EC50 value. It is filed as functional. In a few lines: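 Selectivity index is CC50 (μM)/EC50 (μM). CC50 is for P3HR-1 growth over 7 days, read by cell count. EC50 is for EBV DNA synthesis in TPA-induced P3HR-1 cells over 7 days, read by slot blot.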
Data set [5] in a line: Selectivity as the ratio of CC50 value to that of EC50 value. It is filed as functional. In a few lines: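 Ratio CC50/EC50, both in P3HR-1 cells over 7 days at varied concentrations. EC50: cells seeded at 10⁶ cells/mL, induced with TPA 20 ng/mL; EBV DNA in 10 μg total DNA by slot blot with digoxigenin-labeled BamHI-W probe, chemiluminescence and densitometry; regression against untreated cells. CC50: growth from 2 × 10⁵ cells/mL, cells counted with a particle counter.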

Broadly, the EC50 is the midpoint of the concentration-response curve. A word on the logP: it is the decadic logarithm of the partition coefficient of the neutral form, usually between octanol and water. One may read the CC50 as the concentration that lowers cell viability or growth by half. Higher therefore signals lower toxicity to the cells.

In turn, `CC(=O)CCC(=O)O[C@H]1C[C@H](n2cc(/C=C/Br)c(=O)[nH]c2=O)O[C@@H]1COP1(=O)OCc2cccc(C)c2O1` (stereo partly specified) gave a concentration giving a half-maximal response (EC50) in the data set with Nucleic Acid of more than 163 µM. The logP in data set [1] turned out to be 2.3. This compound had a CC50 with P3HR-1 [2] of 152 µM.
In the data set on Nucleic Acid, `Cc1cccc2c1OP(=O)(OC[C@H]1O[C@@H](n3cc(/C=C/Br)c(=O)[nH]c3=O)C[C@@H]1OC(=O)[C@H](N)CC(C)C)OC2` (stereo partly specified) had a half-maximal effective concentration (EC50) of more than 135 µM. The compound further displayed a logP in data set [1] of 0.4. This compound came in with a CC50 in the data set on P3HR-1 [2] of 65 µM.
For `Cc1cccc2c1OP(=O)(OC[C@H]1O[C@@H](n3cc(/C=C/Br)c(=O)[nH]c3=O)C[C@@H]1OC(=O)CC(C)C)OC2` (stereo partly specified), in that order: more than 171 µM, 2.4 and 104 µM.
As for `CCCCCCC(=O)O[C@H]1C[C@H](n2cc(/C=C/Br)c(=O)[nH]c2=O)O[C@@H]1COP1(=O)OCc2cccc(C)c2O1` (stereo partly specified), the EC50 in the data set with Nucleic Acid is more than 163 µM. Moreover, in data set [1], the logP turned out to be 2.6. The compound also returned a CC50 with P3HR-1 [3] of more than 326 µM.
`CC(=O)O[C@H]1C[C@H](n2cc(/C=C/Br)c(=O)[nH]c2=O)O[C@@H]1COP1(=O)OCc2cccc(C)c2O1` (stereo partly specified) showed a logP in data set [1] of 2.2. Further, the cytotoxic concentration (CC50) in the data set on P3HR-1 [2] was determined as 109 µM.
In the data set with Nucleic Acid, `CCCCCCCCCCC(=O)O[C@H]1C[C@H](n2cc(/C=C/Br)c(=O)[nH]c2=O)O[C@@H]1COP1(=O)OCc2cccc(C)c2O1` (stereo partly specified) had a half-maximal effective concentration (EC50) of more than 149 µM. Besides, the logP in data set [1] was found to be 2.8. For the same compound, the CC50 in the data set on P3HR-1 [3] is more than 299 µM.
Take `COc1ccc2c(c1)COP(=O)(OC[C@H]1O[C@@H](n3cc(/C=C/Br)c(=O)[nH]c3=O)C[C@@H]1O)O2` (stereo partly specified): in the data set with Nucleic Acid, a half-maximal response (EC50) required 3.35 µM. The compound further returned a logP in data set [1] of 1.6. The compound also registered a CC50 in the data set on P3HR-1 [2] of 137 µM. Besides, in data set [4], the SI stood at 41.
`Cc1cccc2c1OP(=O)(OC[C@H]1O[C@@H](n3cc(/C=C/Br)c(=O)[nH]c3=O)C[C@@H]1OC(=O)[C@H](N)C(C)C)OC2` (stereo partly specified): in the data set on Nucleic Acid, the EC50 is more than 137 µM. Moreover, in data set [1], the logP is -0.1. Moreover, the CC50 in the data set on P3HR-1 [2] was 80 µM.
Turning to `O=c1[nH]c(=O)n([C@H]2C[C@H](O)[C@@H](COP3(=O)OCc4cc(Cl)ccc4O3)O2)cc1/C=C/Br` (stereo partly specified), the EC50 in the data set on Nucleic Acid turned out to be 25.8 µM. For the same compound, the lipophilicity (logP) in data set [1] turned out to be 1.8. This compound also yielded a cytotoxic concentration (CC50) with P3HR-1 [2] of 80 µM. In data set [4], the SI turned out to be 3.1.
For `Cc1cccc2c1OP(=O)(OC[C@H]1O[C@@H](n3cc(/C=C/Br)c(=O)[nH]c3=O)C[C@@H]1OC(=O)CN)OC2` (stereo partly specified), in that order: 43.5 µM, -0.8, 93 µM and 2.1.
For `CCC(C)[C@@H](N)C(=O)O[C@H]1C[C@H](n2cc(/C=C/Br)c(=O)[nH]c2=O)O[C@@H]1COP1(=O)OCc2cccc(C)c2O1` (stereo partly specified), the concentration giving a half-maximal response (EC50) with Nucleic Acid is more than 135 µM. In data set [1], this compound had a lipophilicity (logP) of -0.02. This compound had a half-maximal cytotoxic concentration (CC50) in the data set on P3HR-1 [2] of 37 µM.
Turning to `Nc1nc2c(ncn2COCCO)c(=O)[nH]1` [ACYCLOVIR], a half-maximal effect with Nucleic Acid (EC50) was put at 6.75 µM. Also, the Selectivity in data set [5] turned out to be 58. In the data set with P3HR-1 [3], this compound showed a CC50 of 392 µM.
Consider `O=c1[nH]c(=O)n([C@H]2C[C@H](O)[C@@H](COP3(=O)OCc4ccccc4O3)O2)cc1/C=C/Br` (stereo partly specified), for which the EC50 in the data set on Nucleic Acid was determined as 12.3 µM. In data set [1], this compound showed a lipophilicity (logP) of 1.5. Half-maximal cytotoxicity in the data set with P3HR-1 [2] (CC50) was put at 92 µM. In addition, the SI in data set [4] stood at 7.5.
The compound `Cc1cccc2c1OP(=O)(OC[C@H]1O[C@@H](n3cc(/C=C/Br)c(=O)[nH]c3=O)C[C@@H]1OC(=O)[C@@H](N)CC(C)C)OC2` (stereo partly specified) had an EC50 in the data set on Nucleic Acid of 23 µM. The logP in data set [1] is 0.4. The compound also came in with a CC50 in the data set on P3HR-1 [2] of 45 µM. For the same compound, in data set [4], the SI amounted to 2.
Turning to `O=c1[nH]c(=O)n([C@H]2C[C@H](O)[C@@H](CO)O2)cc1/C=C/Br` [BRIVUDINE], the concentration giving a half-maximal response (EC50) with Nucleic Acid is more than 300 µM. The same compound displayed a logP in data set [1] of 0.33. In the data set with P3HR-1 [3], this compound gave a CC50 of 225 µM.
Turning to `Cc1cccc2c1OP(=O)(OC[C@H]1O[C@@H](n3cc(/C=C/Br)c(=O)[nH]c3=O)C[C@@H]1OC(=O)[C@@H](N)C(C)C)OC2` (stereo partly specified), in the data set on Nucleic Acid, the concentration for a half-maximal effect (EC50) turned out to be 81.8 µM. Besides, in data set [1], the log partition coefficient (logP) was -0.1. This compound came in with a CC50 with P3HR-1 [2] of 47 µM. Besides, the SI in data set [4] came to 0.6.
In the case of `Cc1cccc2c1OP(=O)(OC[C@H]1O[C@@H](n3cc(/C=C/Br)c(=O)[nH]c3=O)C[C@@H]1OC(=O)[C@@H](N)Cc1ccccc1)OC2` (stereo partly specified), in the data set with Nucleic Acid, the EC50 was not below 129 µM. In addition, the lipophilicity (logP) in data set [1] stood at 0.5. Also, the midpoint of cytotoxicity in the data set on P3HR-1 [2], the CC50, lay at 35 µM.
In the data set with Nucleic Acid, `Cc1cccc2c1OP(=O)(OC[C@H]1O[C@@H](n3cc(/C=C/Br)c(=O)[nH]c3=O)C[C@@H]1OC(=O)[C@@H]1CCCN1)OC2` (stereo partly specified) came in with a concentration for a half-maximal effect (EC50) not below 138 µM. This compound also yielded a logP in data set [1] of -0.4. The compound further registered a 50% cytotoxic concentration (CC50) in the data set with P3HR-1 [2] of 36 µM.
Take `Cc1cccc2c1OP(=O)(OC[C@H]1O[C@@H](n3cc(/C=C/Br)c(=O)[nH]c3=O)C[C@@H]1OC(=O)[C@H](N)Cc1ccccc1)OC2` (stereo partly specified): it took 46.5 µM to reach a half-maximal effect with Nucleic Acid (EC50). The same compound showed a logP in data set [1] of 0.5. In the data set with P3HR-1 [2], the 50% cytotoxic concentration (CC50) came to 66 µM. Further, the SI in data set [4] came out at 1.4.
`Cc1cccc2c1OP(=O)(OC[C@H]1O[C@@H](n3cc(/C=C/Br)c(=O)[nH]c3=O)C[C@@H]1OC(=O)[C@H]1CCCN1)OC2` (stereo partly specified): in the data set with Nucleic Acid, the concentration giving a half-maximal response (EC50) is not below 138 µM. In data set [1], this compound gave a logP of -0.4. Moreover, the CC50 with P3HR-1 [2] is 38 µM.
In turn, `Cc1cccc2c1OP(=O)(OC[C@H]1O[C@@H](n3cc(/C=C/Br)c(=O)[nH]c3=O)C[C@@H]1O)OC2` (stereo partly specified) gave a 50% effective concentration (EC50) in the data set with Nucleic Acid of 4.11 µM. In addition, the logP in data set [1] worked out at 1.9. In the data set on P3HR-1 [2], this compound gave a cytotoxic concentration (CC50) of 122 µM. The SI in data set [4] worked out at 30.
As for `CC(C)(C)c1cccc2c1OP(=O)(OC[C@H]1O[C@@H](n3cc(/C=C/Br)c(=O)[nH]c3=O)C[C@@H]1O)OC2` (stereo partly specified), the half-maximal effective concentration (EC50) in the data set with Nucleic Acid is 32.5 µM. Besides, in data set [1], the lipophilicity (logP) turned out to be 2.9. In addition, in the data set with P3HR-1 [2], the CC50 was found to be 80 µM. Also, the SI in data set [4] came out at 2.5.
`Cc1cc(C)c2c(c1)COP(=O)(OC[C@H]1O[C@@H](n3cc(/C=C/Br)c(=O)[nH]c3=O)C[C@@H]1O)O2` (stereo partly specified) had an EC50 in the data set with Nucleic Acid of 14.4 µM. The same compound showed a logP in data set [1] of 2.2. In the data set on P3HR-1 [2], this compound showed a 50% cytotoxic concentration (CC50) of 143 µM. Moreover, the SI in data set [4] worked out at 9.9.
The compound `CCC(C)[C@H](N)C(=O)O[C@H]1C[C@H](n2cc(/C=C/Br)c(=O)[nH]c2=O)O[C@@H]1COP1(=O)OCc2cccc(C)c2O1` (stereo partly specified) had a concentration giving a half-maximal response (EC50) in the data set on Nucleic Acid of more than 135 µM. Besides, the logP in data set [1] is -0.02. In the data set on P3HR-1 [2], this compound returned a CC50 of 78 µM.
